Experimental data from publication PMC6405215 (Cell chemical biology, 2018).

What was measured:
[1] = tested on: human macrophages; assay: Macrophage phagocytosis of serum-treated zymosan; format: cell-based; conditions: human MΦ; for phagocytosis of STZ, dose response: 0.1pM-10 nM, 15 min preincubation; for increase of phagocytosis of STZ above vehicle: 10 pM
In short: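 GM-CSF-differentiated human macrophages were plated at 50,000 cells/well in PBS++ and used 24 h later. Compounds (0.1 pM–10 nM) were added for 15 min at 37 °C, pH 7.45. FITC-labelled serum-treated zymosan was then added at 10:1 for 40 min at 37 °C. Extracellular signal was quenched with trypan blue and fluorescence read at Ex 493/Em 535 nm. Results are % above vehicle, triplicates from 3–4 donors, with curve fitting.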

[2] = tested on: mock-transfected macrophages; assay: Real-time phagocytosis of live E. coli, mock-transfected macrophages; format: cell-based, human; conditions: 10 nM
In short: (§1)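 Macrophages were transfected with a human GPR32 expression vector or a mock vector (5 μg) using Jet-PEI. Cells were re-plated on chamber slides 48 h later and imaged 24 h after that in a stage-top incubator. Compound (10 nM) was given for 15 min at 37 °C, then BacLight Green-labelled E. coli at 50:1. Fluorescence was imaged every 10 min for 60 min, 4 fields/well at 40X. Results are % above vehicle from 3 donors.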

[3] = target: T1, DRV1/GPR32 (Homo sapiens, UniProt O75388); assay: GPR32 cAMP HTRF signaling assay; format: cell-based; conditions: for effect on forskolin-stimulated cAMP: forskolin 8 μM
In short: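 CHO-K1 PathHunter GPR32 cells were seeded at 1,800 cells/well for 20 h, then stimulated with forskolin (8 μM final) plus Ro 20-1724 (100 μM final). Compounds were added as 1:3 dilutions (57 μM–1 nM final) for 30 min at 37 °C. cAMP was read by HTRF as the 665/615 nm ratio ×10,000. Forskolin alone set 0%; DMSO (0.57%) set −100%. Two experiments in triplicate.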

[4] = target: recombinant human DRV1 (Homo sapiens, UniProt O75388); assay: Electrical cell substrate impedance sensing; format: cell-based; conditions: for direction of impedance change: CHO cells expressing DRV1, concentration not stated
In short: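 GPR32- or mock-transfected CHO cells were seeded at 0.1×10^6 per well of an 8-well ECIS electrode array. Test compounds were added in serum-free medium at 100 nM–10 μM. Impedance across the monolayer was recorded every 4 s for 10 min at 37 °C. Tracings are representative of 3 independent experiments.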

[5] = target: T1, DRV1/GPR32; assay: GPR32 PathHunter β-Arrestin Assay; format: cell-based
In short: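 CHO-K1 PathHunter GPR32 cells were grown with geneticin 800 μg/mL and hygromycin B 300 μg/mL, then seeded at 2,500 cells/well in 1536-well plates overnight. Compounds in DMSO were tested at 11 points (1:3, 57 μM–1 nM) for 90 min at 37 °C, then detection reagent was added for 1 h and luminescence read. DMSO (0.57%) set 0%; a 2-fold signal increase set 100%. Two experiments in triplicate.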

[6] = tested on: human macrophages; assay: CD163; format: cell-based; conditions: 10 nM, 24h; significant only for RvD1
[7] = tested on: DRV1-transfected macrophages; assay: Real-time phagocytosis of live E. coli, macrophages overexpressing DRV1/GPR32; format: cell-based, human; conditions: 10 nM
In short: as §1

[8] = tested on: CHO-WT cells; assay: ECIS in wild-type CHO cells; format: cell-based, Chinese hamster; conditions: 1μM
[9] = hGPR32/DRV1-transfected, 10 min

Sequence of recombinant human DRV1 (O75388 whole entry): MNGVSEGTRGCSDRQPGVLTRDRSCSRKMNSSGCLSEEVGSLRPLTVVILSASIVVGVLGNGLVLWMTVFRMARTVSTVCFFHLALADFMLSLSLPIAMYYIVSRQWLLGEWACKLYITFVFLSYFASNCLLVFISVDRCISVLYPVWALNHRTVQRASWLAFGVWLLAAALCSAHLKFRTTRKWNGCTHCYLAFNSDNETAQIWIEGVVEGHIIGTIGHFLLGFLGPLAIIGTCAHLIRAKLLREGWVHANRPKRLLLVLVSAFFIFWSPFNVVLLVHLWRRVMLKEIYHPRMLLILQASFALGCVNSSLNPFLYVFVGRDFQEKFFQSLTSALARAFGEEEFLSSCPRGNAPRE
T1 sequence (O75388 whole entry): as above

| SMILES | phagocytosis of STZ ([1]; 0.1–10 nM) | increase of phagocytosis of E. coli above vehicle control ([2]; 10 min) | EC50 [3] | effect on forskolin-stimulated cAMP [3] | direction of impedance change [4] | impedance change ([4]; CHO-DRV1, 100 nM-10 μM) | EC50 [5] | phagocytosis of STZ, dose response [1] | increase of phagocytosis of STZ above vehicle [1] | increase of CD163 levels compared to vehicle [6] | increase of phagocytosis of E. coli above vehicle control [7, 9] | increase of phagocytosis of E. coli above vehicle control ([2]; 20–30 min) | impedance change ([4]; CHO-hDRV1, 100 nM) | increase of phagocytosis of E. coli above vehicle control ([7]; DRV1-transfected, 20–30 min) | impedance change ([4]; CHO-DRV1 cells, 1μM) | β-arrestin signal increase above basal cell activity ([5]; GPR32 β-arrestin cells, 11 concentrations 57 μM to 1 nM) | impedance change [8] | β-arrestin activity ([5]; dose response) |
| --- | --- | --- | --- | --- | --- | --- | --- | --- | --- | --- | --- | --- | --- | --- | --- | --- | --- | --- |
| NCCc1c[nH]c2ccc(O)cc12 [5-HT] | did not significantly increase phagocytosis | – | – | – | – | – | – | – | – | – | – | – | – | – | – | – | – | – |
| COc1cccc(C(=O)Nc2nnc(S(=O)(=O)N3CCOCC3)s2)c1 [C1A, 3-methoxy-N-(5-morpholin-4-ylsulfonyl-1,3,4-thiadiazol-2-yl)benzamide] | – | ~ 15% | 380 nM | dose-dependently reduced forskolin-stimulated cAMP release | increased impedance | dose-dependently elicited rapid changes in impedance | 930 nM | enhanced phagocytosis in a dose-dependent manner | 35–40% | 4.7% | > 70% | – | – | – | – | – | – | – |
| O=C(Nc1nnc(S(=O)(=O)N2CCOCC2)s1)c1cccc(Br)c1 [C1B, 3-bromo-N-(5-morpholin-4-ylsulfonyl-1,3,4-thiadiazol-2-yl)benzamide] | – | – | 320 nM | dose-dependently reduced forskolin-stimulated cAMP release | increased impedance | dose-dependently elicited rapid changes in impedance | 3790 nM | – | – | – | – | – | – | – | – | – | – | – |
| Cc1c(-c2cccc(NC(=O)c3ccc(F)c(F)c3)c2)nc2ncccn12 [C2A, 3,4-difluoro-N-[3-(3-methylimidazo[1,2-a]pyrimidin-2-yl)phenyl]benzamide] | – | – | 50 nM | dose-dependently reduced forskolin-stimulated cAMP release | increased impedance | dose-dependently elicited rapid changes in impedance | 370 nM | enhanced phagocytosis in a dose-dependent manner | 35–40% | 13.3% | > 40% | – | – | – | – | – | – | – |
| COc1cccc(C(=O)Nc2cccc(-c3nc4ncccn4c3C)c2)c1 [C2B, 3-methoxy-N-[3-(3-methylimidazo[1,2-a]pyrimidin-2-yl)phenyl]benzamide] | – | – | 190 nM | dose-dependently reduced forskolin-stimulated cAMP release | increased impedance | dose-dependently elicited rapid changes in impedance | 1170 nM | – | – | – | – | – | – | – | – | – | – | – |
| CC/C=C\C[C@H](O)/C=C/C=C\C=C\C=C\[C@@H](O)[C@@H](O)C/C=C\CCC(=O)O [RvD1, 7S,8R,17S-trihydroxy-4Z,9E,11E,13Z,15E,19Z-docosahexaenoic acid, reference compound] | – | – | – | – | reduced impedance | – | – | dose-dependently increased phagocytosis | ~ 60% | 25.7% | – | 30–40% | time-dependently reduced impedance | > 100% | – | – | – | – |
| COc1ccccc1N1CCN(CCN(C(=O)c2ccc(F)cc2)c2ccccn2)CC1 [pMPPF, 4-Fluoro-N-{2-[4-(2-methoxyphenyl)-1-piperazinyl]ethyl}-N-(2-pyridinyl)benzamide, reference compound] | – | – | – | dose-dependently reduced forskolin-stimulated cAMP release | increased impedance | – | 1160 nM | enhanced phagocytosis in a dose-dependent manner | ~ 60% | 13.7% | – | – | – | > 50% | increased | ~ 30% | did not give significant impedance changes | – |
| COc1ccccc1N1CCN(CCN(C(=O)c2ccc(I)cc2)c2ccccn2)CC1 [pMPPI, 4-iodo-N-{2-[4-(2-methoxyphenyl)-1-piperazinyl]ethyl}-N-(2-pyridinyl)benzamide, reference compound] | – | – | 2500 nM | increased forskolin-stimulated cAMP release | reduced impedance | – | – | enhanced phagocytosis in a dose-dependent manner | significantly less potent than pMPPF | 20.0% | – | – | – | – | reduced impedance | – | did not give significant impedance changes | not β-arrestin activities |
